33 compounds from ChEMBL document CHEMBL1155924, “Achieving multi-isoform PI3K inhibition in a series of substituted 3,4-dihydro-2H-benzo[1,4]oxazines” (Bioorg Med Chem Lett, 2008) can be followed below.

The target in data set [1] is Phosphatidylinositol 4,5-bisphosphate 3-kinase catalytic subunit alpha isoform (Homo sapiens, UniProt P42336). The data set can be described thus: Inhibition of PI3K alpha.
Data set [2] concerns the target T1, Phosphatidylinositol 4,5-bisphosphate 3-kinase catalytic subunit delta isoform (Homo sapiens, UniProt O00329).
T1 sequence (O00329 whole entry): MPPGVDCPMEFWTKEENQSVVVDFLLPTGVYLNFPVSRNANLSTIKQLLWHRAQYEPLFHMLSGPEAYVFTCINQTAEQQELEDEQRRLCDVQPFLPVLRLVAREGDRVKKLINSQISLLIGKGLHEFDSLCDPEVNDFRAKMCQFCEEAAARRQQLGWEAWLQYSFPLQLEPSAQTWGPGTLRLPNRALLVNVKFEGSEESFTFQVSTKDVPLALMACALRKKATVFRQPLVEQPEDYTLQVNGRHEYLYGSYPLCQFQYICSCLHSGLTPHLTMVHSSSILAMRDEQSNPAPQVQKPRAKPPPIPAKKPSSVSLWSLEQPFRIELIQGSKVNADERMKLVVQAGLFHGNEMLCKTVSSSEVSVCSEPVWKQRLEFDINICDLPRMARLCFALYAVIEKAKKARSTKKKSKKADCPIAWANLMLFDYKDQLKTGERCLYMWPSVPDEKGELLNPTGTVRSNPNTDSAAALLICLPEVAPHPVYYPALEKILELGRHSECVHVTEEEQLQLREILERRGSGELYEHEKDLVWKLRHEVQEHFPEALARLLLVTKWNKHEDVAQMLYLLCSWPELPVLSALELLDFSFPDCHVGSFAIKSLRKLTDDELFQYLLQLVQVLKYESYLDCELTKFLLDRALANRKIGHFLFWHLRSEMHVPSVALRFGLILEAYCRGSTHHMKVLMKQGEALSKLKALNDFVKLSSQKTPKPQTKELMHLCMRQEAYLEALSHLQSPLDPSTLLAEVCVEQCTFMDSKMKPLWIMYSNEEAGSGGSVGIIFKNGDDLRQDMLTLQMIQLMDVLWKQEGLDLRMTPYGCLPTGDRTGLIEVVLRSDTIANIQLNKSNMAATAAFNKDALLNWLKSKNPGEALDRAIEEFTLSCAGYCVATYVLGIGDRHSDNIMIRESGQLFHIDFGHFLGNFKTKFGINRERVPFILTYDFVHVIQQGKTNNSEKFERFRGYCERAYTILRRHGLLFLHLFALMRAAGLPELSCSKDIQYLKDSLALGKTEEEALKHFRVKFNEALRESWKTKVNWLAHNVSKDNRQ
The data set can be described thus: Inhibition of PI3K delta.

For data set [3], the target named is Phosphatidylinositol 4,5-bisphosphate 3-kinase catalytic subunit gamma isoform (Homo sapiens, UniProt P48736). Briefly: Inhibition of PI3K gamma.
Sequence of Phosphatidylinositol 4,5-bisphosphate 3-kinase catalytic subunit gamma isoform (P48736 whole entry, canonical isoform): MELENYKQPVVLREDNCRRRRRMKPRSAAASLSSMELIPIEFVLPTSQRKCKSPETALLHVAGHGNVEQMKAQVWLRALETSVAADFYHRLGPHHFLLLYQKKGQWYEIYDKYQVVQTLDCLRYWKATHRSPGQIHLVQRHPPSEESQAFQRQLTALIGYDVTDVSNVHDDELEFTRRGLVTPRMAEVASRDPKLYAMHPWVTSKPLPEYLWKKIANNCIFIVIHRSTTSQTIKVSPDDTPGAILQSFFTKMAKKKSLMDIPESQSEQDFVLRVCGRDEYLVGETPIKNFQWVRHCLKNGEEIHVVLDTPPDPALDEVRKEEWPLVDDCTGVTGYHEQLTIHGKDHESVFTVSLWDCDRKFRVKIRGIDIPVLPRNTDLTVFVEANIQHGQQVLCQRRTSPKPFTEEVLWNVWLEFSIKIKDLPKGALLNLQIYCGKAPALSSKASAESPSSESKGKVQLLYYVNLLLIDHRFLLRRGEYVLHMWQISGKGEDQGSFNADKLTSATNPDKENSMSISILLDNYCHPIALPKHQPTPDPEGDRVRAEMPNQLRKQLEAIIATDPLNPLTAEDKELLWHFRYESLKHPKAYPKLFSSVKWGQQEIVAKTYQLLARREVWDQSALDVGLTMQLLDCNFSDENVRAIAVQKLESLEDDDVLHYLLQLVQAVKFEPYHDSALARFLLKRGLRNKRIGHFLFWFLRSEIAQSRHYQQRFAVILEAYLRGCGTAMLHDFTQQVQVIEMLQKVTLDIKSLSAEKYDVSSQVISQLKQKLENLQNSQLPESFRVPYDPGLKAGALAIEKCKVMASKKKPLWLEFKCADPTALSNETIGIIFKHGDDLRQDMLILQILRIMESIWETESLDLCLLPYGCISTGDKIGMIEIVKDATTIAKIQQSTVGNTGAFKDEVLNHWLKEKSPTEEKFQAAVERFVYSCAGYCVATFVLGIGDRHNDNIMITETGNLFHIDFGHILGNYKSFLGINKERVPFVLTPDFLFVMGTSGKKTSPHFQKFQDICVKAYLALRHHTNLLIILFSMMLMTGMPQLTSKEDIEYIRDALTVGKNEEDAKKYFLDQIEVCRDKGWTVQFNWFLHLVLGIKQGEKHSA
Data set [4] deals with Phosphatidylinositol 4,5-bisphosphate 3-kinase catalytic subunit beta isoform (Homo sapiens, UniProt P42338). Briefly: Inhibition of PI3K beta.
Sequence of Phosphatidylinositol 4,5-bisphosphate 3-kinase catalytic subunit beta isoform (P42338 whole entry, canonical isoform): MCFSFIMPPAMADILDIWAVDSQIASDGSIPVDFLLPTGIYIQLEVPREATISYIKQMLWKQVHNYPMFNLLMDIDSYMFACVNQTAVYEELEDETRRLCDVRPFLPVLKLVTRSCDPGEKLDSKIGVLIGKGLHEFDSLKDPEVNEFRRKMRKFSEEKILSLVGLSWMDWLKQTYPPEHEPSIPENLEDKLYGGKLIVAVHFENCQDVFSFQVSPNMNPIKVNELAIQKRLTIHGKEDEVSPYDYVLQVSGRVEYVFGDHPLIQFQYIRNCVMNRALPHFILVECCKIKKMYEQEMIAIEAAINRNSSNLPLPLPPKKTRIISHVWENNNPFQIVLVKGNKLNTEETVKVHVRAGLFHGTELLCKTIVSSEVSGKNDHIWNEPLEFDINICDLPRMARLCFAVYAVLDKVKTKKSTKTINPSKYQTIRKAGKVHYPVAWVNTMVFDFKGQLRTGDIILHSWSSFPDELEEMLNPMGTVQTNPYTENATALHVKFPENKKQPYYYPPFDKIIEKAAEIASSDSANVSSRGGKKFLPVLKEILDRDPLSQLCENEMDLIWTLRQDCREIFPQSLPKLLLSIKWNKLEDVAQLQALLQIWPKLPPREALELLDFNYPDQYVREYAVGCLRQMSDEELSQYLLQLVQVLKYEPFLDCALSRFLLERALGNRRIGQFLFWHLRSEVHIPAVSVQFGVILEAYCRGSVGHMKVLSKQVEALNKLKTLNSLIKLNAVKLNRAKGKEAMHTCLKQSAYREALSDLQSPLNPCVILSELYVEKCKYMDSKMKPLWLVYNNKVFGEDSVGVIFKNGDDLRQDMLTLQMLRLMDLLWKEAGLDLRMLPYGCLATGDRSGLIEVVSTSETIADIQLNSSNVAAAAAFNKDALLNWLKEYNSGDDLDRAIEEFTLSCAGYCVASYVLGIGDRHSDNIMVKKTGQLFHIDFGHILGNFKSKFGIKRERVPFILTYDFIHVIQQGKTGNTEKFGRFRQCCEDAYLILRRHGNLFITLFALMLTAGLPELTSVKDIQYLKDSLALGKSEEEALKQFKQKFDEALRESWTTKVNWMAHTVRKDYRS
The next data set concerns Hepatocyte. Briefly: Clearance in rat hepatocyte assessed per mg of protein at 2 uM. Format: ADME, cell-based, Liver. Conditions: hepatocytes.
Data set [5] is described as follows: Clearance in human microsomes assessed per mg of protein at 0.5 uM. Format: ADME, Microsome.
The nature of data set [6]: Clearance in rat microsomes assessed per mg of protein at 0.5 uM. Format: ADME, Liver, Microsome. To be noted: for microsomal CLint at 0.5 µM: liver microsomes. (In general: Liver microsomes are a subcellular fraction often used to study metabolism.)
The subject of another data set is Neutrophil. Briefly: Inhibition of fMLP-stimulated superoxide production in TNF alpha-primed human neutrophils by spectrophotometry. Format: functional, cell-based. An outline of the steps: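 Human neutrophils were primed with TNFα and stimulated with fMLP, and cellular superoxide production was monitored. Inhibition values are quoted in nM.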
Data set [7] can be described thus: Oral bioavailability in Han-Wistar rat at 3 mg/kg. Format: ADME, organism-based. Conditions: in vivo.
Data set [8] can be described thus: AUC in Han-Wistar rat at 3 mg/kg, po. Details: dose 3 mg/kg, route oral. Format: ADME, organism-based. To be noted: plasma. A digest of the protocol: (§1)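 Male-or-unspecified Han–Wistar rats were given a single oral dose of 3 mg/kg. Plasma Cmax is reported in ng/mL and AUC in ng h/mL.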
Data set [9] in a line: Cmax in Han-Wistar rat at 3 mg/kg, po. Format: ADME, organism-based. Also noted: dose 3 mg/kg, route oral. To be noted: in vivo. A digest of the protocol: as §1
The species named for another data set is Homo sapiens. Briefly: Selectivity for human PI3K gamma over human PI3K delta.

Molecules are shown by their SMILES.

Sequence of Phosphatidylinositol 4,5-bisphosphate 3-kinase catalytic subunit alpha isoform (P42336 whole entry, canonical isoform): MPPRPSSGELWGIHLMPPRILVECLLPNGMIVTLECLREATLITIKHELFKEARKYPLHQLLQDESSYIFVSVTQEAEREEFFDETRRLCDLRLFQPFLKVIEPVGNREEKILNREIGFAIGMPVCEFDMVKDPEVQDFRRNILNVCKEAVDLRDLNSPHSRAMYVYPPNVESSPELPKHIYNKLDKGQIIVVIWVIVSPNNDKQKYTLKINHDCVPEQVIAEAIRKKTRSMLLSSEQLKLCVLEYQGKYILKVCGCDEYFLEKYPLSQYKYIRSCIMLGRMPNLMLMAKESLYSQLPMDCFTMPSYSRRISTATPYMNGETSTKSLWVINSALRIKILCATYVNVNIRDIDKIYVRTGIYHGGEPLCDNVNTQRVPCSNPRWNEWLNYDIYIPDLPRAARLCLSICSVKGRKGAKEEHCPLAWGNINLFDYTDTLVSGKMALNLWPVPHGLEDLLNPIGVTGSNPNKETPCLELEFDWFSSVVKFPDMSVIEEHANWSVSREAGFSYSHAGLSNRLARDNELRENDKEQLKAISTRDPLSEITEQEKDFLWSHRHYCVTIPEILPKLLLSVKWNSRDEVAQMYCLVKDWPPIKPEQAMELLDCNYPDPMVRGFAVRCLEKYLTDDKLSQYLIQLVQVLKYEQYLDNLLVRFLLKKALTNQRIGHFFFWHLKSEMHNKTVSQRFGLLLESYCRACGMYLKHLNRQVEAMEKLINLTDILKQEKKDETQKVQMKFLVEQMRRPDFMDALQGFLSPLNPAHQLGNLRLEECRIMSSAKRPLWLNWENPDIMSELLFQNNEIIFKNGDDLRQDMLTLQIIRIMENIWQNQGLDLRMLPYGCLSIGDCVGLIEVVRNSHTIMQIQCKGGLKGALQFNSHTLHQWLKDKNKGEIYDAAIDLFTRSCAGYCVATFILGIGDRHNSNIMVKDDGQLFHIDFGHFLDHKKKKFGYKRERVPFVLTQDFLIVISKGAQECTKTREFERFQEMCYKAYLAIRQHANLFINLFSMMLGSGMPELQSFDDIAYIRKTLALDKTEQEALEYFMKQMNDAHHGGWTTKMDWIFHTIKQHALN

Consider `CC1(C)Cc2nc(N3CCOc4ccc(Br)cc43)sc2C(=O)N1`, for which the IC50 (in general, the concentration at which inhibition is half-maximal) stood at 1110 nM in [1], 153 nM in [2], 321 nM in data set [3] and 1620 nM in data set [4].
Taken in the same sequence, the figures for `COc1ccc2c(c1)OCCN2c1nc2c(s1)C(=O)NC(C)(C)C2` were 1130 nM, 230 nM, 440 nM and 1590 nM.
Taken in the same sequence, the figures for `CC1(C)CC(=O)c2sc(N3CCOc4ccc(-c5cn[nH]c5)cc43)nc2C1` were 188 nM, 17 nM, 77 nM and 298 nM.
In the same order, the values of `CC1(C)Cc2nc(N3CCOc4ccc(-c5cnc[nH]5)cc43)sc2C(=O)N1` are 736 nM, 81 nM, 163 nM and 727 nM.
For `CC1(C)Cc2nc(N3CCOc4c(F)cccc43)sc2C(=O)N1`, the figures for the IC50 in data set [2], in data set [3] and in [4] were 11200 nM, 16800 nM and 11700 nM, respectively.
With `Cn1cc(-c2ccc3c(c2)N(c2nc4c(s2)C(=O)CC(C)(C)C4)CCO3)cn1`, the CL with Hepatocyte came to 8 µL/min/mg. The IC50 was found to be 294 nM in [1]; 49 nM in data set [2]; 52 nM in data set [3]; 336 nM in data set [4]; 44 nM in the data set with Neutrophil. For the same compound, the microsomal CLint (as a rule, the rate of metabolic loss divided by the concentration) at 0.5 µM is 36 µL/min/mg in [5] and 39 µL/min/mg in data set [6].
For the compound `CC1(C)Cc2nc(N3CCOc4cc(F)ccc43)sc2C(=O)N1`, the results for the IC50 in [2], in data set [3] and in data set [4] were 783 nM, 357 nM and 1240 nM, respectively.
`CC1(C)Cc2nc(N3CCOCC3)sc2C(=O)N1` gave a CL in the data set on Hepatocyte of 1 µL/min/mg. For the same compound, the IC50 was 2370 nM in data set [1]; 722 nM in data set [2]; 5280 nM in [3]; 450 nM in data set [4]; 2960 nM with Neutrophil. The compound also displayed a microsomal CLint at 0.5 µM in data set [5] of 1 µL/min/mg.
In the case of `CC1(C)CC(=O)c2sc(N3CCOc4ncccc43)nc2C1`, the IC50 in data set [1] amounted to 11300 nM; in data set [2] it was 5730 nM; in [3] it was 6650 nM; in data set [4], 5310 nM.
In the case of `Cc1ccc(-c2ccc3c(c2)N(c2nc4c(s2)C(=O)NC(C)(C)C4)CCO3)nn1`, the bioavailability (commonly the share of a dose that reaches the circulation, judged against a reference dose that is usually intravenous) in data set [7] came out at 66%. Besides, the AUC – broadly, concentration integrated over time – in data set [8] is 2470 ng·h/mL. Further, in [9], the Cmax (commonly the maximum level reached in the sampled fluid or tissue) is 185 ng/mL.
For the compound `CC1(C)CC(=O)c2sc(N3CCOc4ccc(-c5ccccn5)cc43)nc2C1`, the IC50 in data set [1] was found to be 677 nM; in [2], 74 nM; in data set [3] it was 258 nM; in data set [4], 2000 nM.
Taken in the same sequence, the figures for `CC1(C)Cc2nc(N3CCOc4ccc(-c5ncccn5)cc43)sc2C(=O)N1` were 791 nM, 123 nM, 189 nM and 623 nM.
Turning to `CC1(C)CC(=O)c2sc(N3CCOc4cc(-c5ccccc5)ccc43)nc2C1`, the IC50 in data set [1] was more than 20000 nM; in data set [2], 1050 nM; in data set [3], more than 20000 nM.
Take `CC1(C)Cc2nc(N3CCOc4ccc(-c5ccn[nH]5)cc43)sc2C(=O)N1`: the half-inhibitory concentration (IC50) in data set [1] was found to be 917 nM; in data set [2], 90 nM; in data set [3] it was 145 nM; in [4], 1470 nM.
Turning to `Cn1ccnc1-c1ccc2c(c1)N(c1nc3c(s1)C(=O)NC(C)(C)C3)CCO2`, the IC50 in [1] was 2900 nM; in [2], 285 nM; in [3], 819 nM; in data set [4], 3520 nM.
Compound `CC1(C)Cc2nc(N3CCOc4cnccc43)sc2C(=O)N1` registered an IC50 in data set [2] of more than 20000 nM.
As to `CC1(C)Cc2nc(N3CCOc4ccc(C5CC5)cc43)sc2C(=O)N1`, the values for the 50% inhibitory concentration (IC50) in [2], in [3] and in data set [4] were 155 nM, 210 nM and 834 nM, respectively.
Take `Cc1ccc2c(c1)N(c1nc3c(s1)C(=O)NC(C)(C)C3)CCO2`: the half-maximal inhibitory concentration (IC50) in [1] was found to be 1810 nM; in data set [2] it was 357 nM; in [3] it was 617 nM; in data set [4], 964 nM.
Taken in the same sequence, the figures for `CC1(C)CC(=O)c2sc(N3CCOc4ccc(-c5cccnc5)cc43)nc2C1` were 172 nM, 20 nM, 113 nM and 376 nM.
In the same order, the values of `Cc1nc(-c2ccc3c(c2)N(c2nc4c(s2)C(=O)NC(C)(C)C4)CCO3)c[nH]1` are 636 nM, 51 nM, 107 nM and 325 nM.
As for `Cc1ccc(-c2ccc3c(c2)N(c2nc4c(s2)C(=O)CC(C)(C)C4)CCO3)cn1`, the IC50 in data set [1] came out at 164 nM; in data set [2], 26 nM; in [3], 73 nM; in data set [4] it was 308 nM. Moreover, the microsomal CLint at 0.5 µM in data set [5] was found to be 48 µL/min/mg; in [6] it was 25 µL/min/mg.
As for `CC(=O)c1ccc2c(c1)N(c1nc3c(s1)C(=O)NC(C)(C)C3)CCO2`, the IC50 came to 366 nM in data set [2], 318 nM in [3] and 1450 nM in [4].
As to `Cc1cccc2c1OCCN2c1nc2c(s1)C(=O)NC(C)(C)C2`, in [2], the IC50 was 15300 nM.
On to `CC1(C)CC(=O)c2sc(N3CCOc4ccc(-c5ccccc5)cc43)nc2C1`, for which the IC50 in data set [1] worked out at 2670 nM; in [2], 80 nM; in data set [3], 854 nM; in [4] it was 7990 nM; in the data set on Neutrophil, 267 nM. The clearance was found to be 18 µL/min/mg in data set [5] (0.5 µM) and 15 µL/min/mg in data set [6] (microsomes, 0.5 µM).
On to `CC1(C)Cc2nc(N3CCOc4ccc(-c5ccccc5)cc43)sc2C(=O)N1`, for which the IC50 in data set [2] turned out to be 50 nM; in data set [3], 80 nM; in data set [4], 3660 nM; in the data set with Neutrophil it was 573 nM. Further, the microsomal CLint at 0.5 µM came out at 21 µL/min/mg in data set [5] and 39 µL/min/mg in data set [6].
Consider `CC1(C)CC(=O)c2sc(N3CCOc4cc(Br)ccc43)nc2C1`, for which the IC50 in [1] was 2850 nM; in [2] it was 549 nM; in data set [3] it was 3130 nM; in data set [4], 5340 nM.
Consider `Cc1ccc2c(c1)OCCN2c1nc2c(s1)C(=O)NC(C)(C)C2`, for which the IC50 turned out to be 605 nM in data set [2], 531 nM in [3] and 1620 nM in data set [4].
As for `CC1(C)CC(=O)c2sc(N3CCOCC3)nc2C1`, the CL in the data set on Hepatocyte is 7 µL/min/mg. For the same compound, the microsomal CLint at 0.5 µM in data set [6] was 6 µL/min/mg.
The compound `CC1(C)CC(=O)c2sc(N3CCOc4ccccc43)nc2C1` returned a CL in the data set with Hepatocyte of 162 µL/min/mg. The same compound had a fold change (FC) in the data set filed under Homo sapiens of 2. Besides, the IC50 in data set [1] was determined as 676 nM; in data set [2], 614 nM; in [3], 829 nM; in [4], 511 nM; in the data set with Neutrophil, 759 nM. Further, the results for the microsomal CLint at 0.5 µM in [5] and in data set [6] were 47 µL/min/mg and 220 µL/min/mg, respectively.
`CC1(C)CC(=O)c2sc(N3CCOc4ccc(Br)cc43)nc2C1`: the IC50 was 1970 nM in data set [1], 249 nM in data set [2], 829 nM in [3] and 1920 nM in data set [4].
In the same order, the values of `CC1(C)CC(=O)c2sc(N3CCOc4ccc(-c5ccncc5)cc43)nc2C1` are 825 nM, 94 nM, 159 nM and 1050 nM.
Taken in the same sequence, the figures for `CN(C)Cc1ccc2c(c1)N(c1nc3c(s1)C(=O)NC(C)(C)C3)CCO2` were more than 20000 nM, 7570 nM, more than 20000 nM and 10300 nM.
As for `CC1(C)Cc2nc(N3CCOc4ccccc43)sc2C(=O)N1`, the fold change (FC) in the data set listed under Homo sapiens stood at 2. In addition, the IC50 in data set [2] was 1630 nM; in data set [3] it was 959 nM; in [4], 1230 nM.
